Test results: PubChem BioAssay
Results filed as inconclusive are left out.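 How the source made its calls, unless noted: active means viability at or below 27.92% in each of two runs, the all-compound median minus 4 SD; inconclusive means no clear call, values can overlap the other calls; inactive means the rest.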

Experiments:
[1] = OD615 S. cerevisiae growth inhibition, permissive medium, pilot counter-assay, permissive growth control for S. cerevisiae lifespan shortening project (AID 705;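 active means growth inhibition above 25% in both replicates, a cutoff set 3 SD above the mean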); settings: OD615, 24 h, at 10 µM, hits give high values
Summary of the method: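 Material: engineered DeaD yeast; Compound: one dose 10 µM, DMSO 0.25% final; Detection: absorbance (optical density) at 615 nm; Buffer or medium: permissive raffinose/galactose medium; Timing: 24 h exposure, 30 °C.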

[2] = Restrictive medium S. cerevisiae growth inhibition, OD615, pilot screen of yeast lifespan reduction project, restrictive growth control (AID 706;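 active means growth inhibition above a set limit, 3 SD over mean compound inhibition, in both replicates, cut at about 43% in these data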;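 further: modified DeaD lifespan yeast strain shifted to restrictive glucose medium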); settings: OD615, 48 h, at 10 µM, hits give high values
Summary of the method: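 Buffer or medium: restrictive glucose medium (CSMM-D); test system: modified S. cerevisiae; doses: single dose of 10 µM compound final, 0.25% DMSO; schedule: 48 h compound exposure at 30 °C; detection: absorbance (optical density) measured at 615 nm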

[3] = viability gain of MRP-1-high H69AR cells under doxorubicin, pilot screen, MRP-1 activator project, CellTiter-Glo, duplicate (AID 807;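 active means viability increase at or above a cutoff of the median across tested compounds plus 3 SD, cut at about 8.5% in these data, passing the limit was not always enough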;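 further: compound pretreatment 18-22 h then 72 h combined with doxorubicin; 0% = doxorubicin alone and 100% = vehicle without doxorubicin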); settings: H69AR viability with doxorubicin, CellTiter-Glo luminescence; at 10 µM; hits give high values
[4] = growth suppression of beta-catenin knockout HCT116, pilot screen, human colon tumor cells (AID 823;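 active means cell viability at or below a set limit in both duplicate runs, the limit being the all-compound median minus 4 SD, cut at about 23% in these data, passing the limit was not always enough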;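 further: 0% = wells killed by 20 µM Hyamine and 100% = untreated DMSO cell wells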); settings: CellTiter-Glo, 60 h, at 10 µM, hits give low values
[5] = growth suppression of PTEN-deleted HCT116, pilot screen, cell-based, HCT116 clonal line, CellTiter-Glo (AID 824); settings: 60 h, at 10 µM, hits give low values;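 further: 0% = 20 µM Hyamine control and 100% = vehicle cell control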
[6] = inhibitors of the yeast RAM network, pilot screen, dse1pr::URA3 reporter, 5-FOA selection (AID 869;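 active means inhibition over a set limit, the all-compound mean plus 3 SD, in both replicate runs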;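 further: 0% = DMSO wells with no growth and 100% = 10 µM 1-NA-PP1 with full growth; RAM network block rescues cells from 5-FOA so hits raise OD615 growth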); settings: S. cerevisiae dse1pr::URA3 5-FOA growth, OD615, 2 d; at 10 µM; hits give high values; strain carries analog-sensitive mutant Cbk1 kinase
[7] = RAM signaling pathway blockade in yeast – S. cerevisiae, Pdr1DBD-CYC8 efflux-inhibited sensitized strain, primary screen (AID 1298;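 active means RAM network inhibition above 8.4% in each of two replicates, 3 SD over the compound average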;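 further: 0% = DMSO untreated cells without growth and 100% = 10 µM 1-NA-PP1 full growth; higher means more yeast growth rescued from 5-FOA killing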); settings: S. cerevisiae cbk1-as DSE1-URA3 strain, 5-FOA growth OD615, 2 d; at 50 µM; hits give high values

O=C(COC(=O)c1ccc(Br)o1)Nc1nc2ccccc2s1
inactive: growth inhibition [1] -11.2% | growth inhibition [2] -4.01% | viability increase [3] -4.65% | viability [4] 90.5% | viability [5] 87.8% | inhibition [6] 0.75% | RAM network inhibition [7] 1.88%

Cc1ccc(C(=O)Nc2ccc(S(=O)(=O)N3CCN(C)CC3)cc2)o1
inactive: growth inhibition [1] -8.11% | growth inhibition [2] -0.785% | viability increase [3] -0.32% | viability [4] 104% | viability [5] 103% | inhibition [6] 1.32% | RAM network inhibition [7] 3.17%

O=C(Cc1cccs1)N1CCN(c2ccccn2)CC1
inactive: growth inhibition [1] -2.47% | growth inhibition [2] -11.1% | viability increase [3] -0.45% | viability [4] 93.5% | viability [5] 98% | inhibition [6] 0.735% | RAM network inhibition [7] 2.55%

O=C(c1ccc(CS(=O)(=O)c2ccc(Br)cc2)o1)N1CCCCCC1
inactive: growth inhibition [1] -9.29% | growth inhibition [2] -18.8% | viability increase [3] -2.25% | viability [4] 87.9% | viability [5] 92.2% | inhibition [6] 0.185% | RAM network inhibition [7] 9.94%

CC(=O)N=C1SC2CS(=O)(=O)CC2N1c1c(Cl)cccc1Cl (configuration not stated)
inactive: growth inhibition [1] 5.46% | growth inhibition [2] 3.7% | viability increase [3] -1.41% | viability [4] 99.4% | viability [5] 94.2% | inhibition [6] 0.405% | RAM network inhibition [7] -0.17%

CCn1c2ccccc2c2cc(NC(=O)C3CCN(S(=O)(=O)c4cccs4)CC3)ccc21
inactive: growth inhibition [1] -8.9% | growth inhibition [2] -16.2% | viability increase [3] -5.99% | viability [4] 59.3% | viability [5] 66.2% | inhibition [6] 0.19% | RAM network inhibition [7] 4.66%

CC(C)NC(=O)C1(O)c2ccccc2NC(=O)N1c1ccc(Cl)c(Cl)c1 (configuration not stated)
inactive: growth inhibition [1] -5.92% | growth inhibition [2] -12.9% | viability increase [3] -2.69% | viability [4] 89.6% | viability [5] 93.9% | inhibition [6] 0.375% | RAM network inhibition [7] 2.53%

O=C(NC1CCCCC1)C(c1ccccc1)N1CCCC1 (configuration not stated)
inactive: growth inhibition [1] 1.67% | growth inhibition [2] -3.42% | viability increase [3] -1.59% | viability [4] 96.6% | viability [5] 97.7% | inhibition [6] 1.43% | RAM network inhibition [7] 5.5%

CC(=O)Nc1c(-c2ccccc2)nc2ncccn12
inactive: growth inhibition [1] -4.64% | growth inhibition [2] -5.57% | viability increase [3] -0.33% | viability [4] 108% | viability [5] 95.4% | inhibition [6] 2.77% | RAM network inhibition [7] 0.97%

Cc1cccn2c(=O)c3cc(C#N)c(=NC(=O)c4ccccc4)n(Cc4ccco4)c3nc12
inactive: growth inhibition [1] -4.6% | growth inhibition [2] -12.7% | viability increase [3] -1.26% | viability [4] 72.7% | viability [5] 62.2% | inhibition [6] 1.75% | RAM network inhibition [7] 4.04%

CN(C)Cc1nc2c([nH]1)c(=O)n(C)c(=O)n2C
inactive: growth inhibition [1] -6.75% | growth inhibition [2] -18% | viability increase [3] -1.31% | viability [4] 95.1% | viability [5] 92.7% | inhibition [6] 1% | RAM network inhibition [7] 4.51%

O=C(NCCN1CCN(c2cccc(Cl)c2)CC1)C1CCCN(S(=O)(=O)c2cnc[nH]2)C1 (configuration not stated)
inactive: growth inhibition [1] 3.09% | growth inhibition [2] 3.15% | viability increase [3] -1.5% | viability [4] 91.1% | viability [5] 89.7% | inhibition [6] 0.895% | RAM network inhibition [7] 5.7%

C=CCOC(=O)C1=C(C)NC(=O)NC1c1ccc(Cl)cc1 (configuration not stated)
inactive: growth inhibition [1] -3.88% | growth inhibition [2] -3.15% | viability increase [3] 0.95% | viability [4] 102% | viability [5] 88.2% | inhibition [6] -0.115% | RAM network inhibition [7] 2.31%

Cc1cccc(NC(=O)C2CCN(S(=O)(=O)c3cccc4cccnc34)CC2)c1
inactive: growth inhibition [1] 3.19% | growth inhibition [2] 11.8% | viability increase [3] -1.52% | viability [4] 88.2% | viability [5] 81.8% | inhibition [6] 3.88% | RAM network inhibition [7] 2.49%

CCOC1=NC(C(=O)O)c2ccccc2/C(=C(/C)Cl)N1 (configuration not stated)
inactive: growth inhibition [1] -4.61% | growth inhibition [2] -27.8% | viability increase [3] 0.7% | viability [4] 101% | viability [5] 96.8% | inhibition [6] 0.25% | RAM network inhibition [7] 2.78%

O=C(Cc1c(F)cccc1Cl)c1ccc(O)cc1O
inactive: growth inhibition [1] -10.5% | growth inhibition [2] -0.825% | viability increase [3] -0.88% | viability [4] 99.8% | viability [5] 100% | inhibition [6] 0.3% | RAM network inhibition [7] -1.74%

Cc1cc(C)n(C(=O)c2ccc(NC(=O)C3CC3)cc2)n1
inactive: growth inhibition [1] -8.57% | growth inhibition [2] -4.89% | viability increase [3] 1.99% | viability [4] 102% | viability [5] 91.3% | inhibition [6] 1.58% | RAM network inhibition [7] 5.67%

CCOc1ccc2[nH]c(C)c(CN(C)C)c(=O)c2c1
inactive: growth inhibition [1] 1.46% | growth inhibition [2] 9.84% | viability increase [3] -1.41% | viability [4] 99.4% | viability [5] 95.1% | inhibition [6] -0.27% | RAM network inhibition [7] 4.03%

CCOc1ccc(Nc2ncnc(N)n2)cc1
inactive: growth inhibition [1] -16% | growth inhibition [2] -1.21% | viability increase [3] 0.15% | viability [4] 97.4% | viability [5] 102% | inhibition [6] 0.055% | RAM network inhibition [7] 1.11%

CCOC(=O)C1CCN(C(=O)CN(c2cccc(OC)c2)S(=O)(=O)c2ccccc2)CC1
inactive: growth inhibition [1] -4.73% | growth inhibition [2] -0.62% | viability increase [3] -3.2% | viability [4] 92.9% | viability [5] 87.2% | inhibition [6] -0.74% | RAM network inhibition [7] 1.79%

CCC1(C)C2(C#N)C(N)=NC(OC)(OC)C12C#N (configuration not stated)
inactive: growth inhibition [1] -5.98% | growth inhibition [2] -10.1% | viability increase [3] -0.83% | viability [4] 106% | viability [5] 99.3% | inhibition [6] 1.41% | RAM network inhibition [7] 2.07%

Cc1ccc(C)c(N(C)S(=O)(=O)c2cccc3nsnc23)c1
inactive: growth inhibition [1] -6.8% | growth inhibition [2] -6.89% | viability increase [3] -3.51% | viability [4] 79.5% | viability [5] 75.5% | inhibition [6] 0.92% | RAM network inhibition [7] 7.63%

CCOC(=O)C1CCN(C(=O)C2c3ccccc3C(=O)N(C)C2c2ccc(OC)cc2)CC1 (configuration not stated)
inactive: growth inhibition [1] -7.75% | growth inhibition [2] -16.1% | viability increase [3] -4.5% | viability [4] 76.3% | viability [5] 85.8% | inhibition [6] 2.1% | RAM network inhibition [7] 1.79%

O=C(NCc1ccco1)C1CCN(S(=O)(=O)c2cccc3cccnc23)CC1
inactive: growth inhibition [1] 5.31% | growth inhibition [2] 5.93% | viability increase [3] -2.72% | viability [4] 99.4% | viability [5] 93.8% | inhibition [6] 2.12% | RAM network inhibition [7] 2.63%

O=C(Nc1nnc(-c2ccccc2)o1)c1nc2ccccc2s1
inactive: growth inhibition [1] -9.03% | growth inhibition [2] 10.3% | viability increase [3] -3.96% | viability [4] 93.8% | viability [5] 88.8% | inhibition [6] 1.39% | RAM network inhibition [7] 0.11%

CCCC(=O)N(Cc1cc2cc(C)ccc2[nH]c1=O)c1ccccc1OC
inactive: growth inhibition [1] 1.1% | growth inhibition [2] 1.19% | viability increase [3] -0.05% | viability [4] 80.7% | viability [5] 78% | inhibition [6] 1.04% | RAM network inhibition [7] 9.81%

CCC1CCCCN1Cc1nc2c(c(=O)n(C)c(=O)n2C)n1Cc1cccc2ccccc12 (configuration not stated)
inactive: growth inhibition [1] -13.7% | growth inhibition [2] -7.96% | viability increase [3] -1.54% | viability [4] 92.5% | viability [5] 83.1% | inhibition [6] 0.67% | RAM network inhibition [7] 8.51%

COc1cccc(-n2c(Cc3cc(=O)[nH]c(=O)[nH]3)nnc2SCC(=O)NC2CCCC2)c1
inactive: growth inhibition [1] -6.3% | growth inhibition [2] 8.16% | viability increase [3] -0.03% | viability [4] 101% | viability [5] 101% | inhibition [6] 2.87% | RAM network inhibition [7] -1.25%

Cn1c(=O)c2c(nc(N3CCN(Cc4ccccc4)CC3)n2CCSc2ncccn2)n(C)c1=O
inactive: growth inhibition [1] -9.24% | growth inhibition [2] -14% | viability increase [3] -0.19% | viability [4] 100% | viability [5] 106% | inhibition [6] 1.07% | RAM network inhibition [7] 2.77%

O=C1Nc2ccc(S(=O)(=O)N3CCCCCC3)c3cccc1c23
inactive: growth inhibition [1] -0.465% | growth inhibition [2] -4.72% | viability increase [3] -2.03% | viability [4] 95.2% | viability [5] 86.2% | inhibition [6] 1.57% | RAM network inhibition [7] 0.81%

CC1(C)CC2CC(C)(CN2C(=O)C23CCC(C)(C(=O)O2)C3(C)C)C1 (configuration not stated)
inactive: growth inhibition [1] -6.75% | growth inhibition [2] -1.53% | viability increase [3] -1.13% | viability [4] 92.5% | viability [5] 91.1% | inhibition [6] 2.16% | RAM network inhibition [7] 4%

CCN(CC)CC(O)COc1ccccc1C(=O)CCc1ccccc1 (configuration not stated)
inactive: growth inhibition [1] -17.4% | growth inhibition [2] -14.3% | viability increase [3] -4.88% | viability [4] 73% | viability [5] 80.5% | inhibition [6] 0.58% | RAM network inhibition [7] 4.17%

Nn1c(SCc2ccccc2)nnc1-c1ccco1
inactive: growth inhibition [1] -8.86% | growth inhibition [2] 3.38% | viability increase [3] -3.7% | viability [4] 99.2% | viability [5] 93% | inhibition [6] 0.67% | RAM network inhibition [7] -1.12%

CCn1c(SCC(=O)NCC2CCCO2)nc2c(c1=O)SC(C)C2 (configuration not stated)
inactive: growth inhibition [1] -2.03% | growth inhibition [2] -29.9% | viability increase [3] -1.87% | viability [4] 103% | viability [5] 98% | inhibition [6] 0.93% | RAM network inhibition [7] 2.66%

Cc1ccccc1-c1nc(CS(=O)CC(=O)NCc2ccccc2)c(C)o1 (configuration not stated)
inactive: growth inhibition [1] 0.295% | growth inhibition [2] 7.02% | viability increase [3] 1.37% | viability [4] 101% | viability [5] 101% | inhibition [6] 0.655% | RAM network inhibition [7] 4%

C=CCNC(=O)C1CCN(S(=O)(=O)c2ccc(Br)cc2)CC1
inactive: growth inhibition [1] -8.89% | growth inhibition [2] -18% | viability increase [3] -2.46% | viability [4] 48.1% | viability [5] 48.1% | inhibition [6] 0.52% | RAM network inhibition [7] 1.76%
